Source: PubChem (Sanford-Burnham Center for Chemical Genomics)
Apaf-1 act: human Apaf-1 activation; O14727; Apaf-1 apoptosome caspase-3 activation, DEVD-Rh110 fluorescence; active compounds read low; activity change, negative = activation, % at 20 µM; actives 0.31% (n = 330,000);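 active = activity change at or below -40% at 20 µM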
Target sequence (O14727 whole entry, looked up): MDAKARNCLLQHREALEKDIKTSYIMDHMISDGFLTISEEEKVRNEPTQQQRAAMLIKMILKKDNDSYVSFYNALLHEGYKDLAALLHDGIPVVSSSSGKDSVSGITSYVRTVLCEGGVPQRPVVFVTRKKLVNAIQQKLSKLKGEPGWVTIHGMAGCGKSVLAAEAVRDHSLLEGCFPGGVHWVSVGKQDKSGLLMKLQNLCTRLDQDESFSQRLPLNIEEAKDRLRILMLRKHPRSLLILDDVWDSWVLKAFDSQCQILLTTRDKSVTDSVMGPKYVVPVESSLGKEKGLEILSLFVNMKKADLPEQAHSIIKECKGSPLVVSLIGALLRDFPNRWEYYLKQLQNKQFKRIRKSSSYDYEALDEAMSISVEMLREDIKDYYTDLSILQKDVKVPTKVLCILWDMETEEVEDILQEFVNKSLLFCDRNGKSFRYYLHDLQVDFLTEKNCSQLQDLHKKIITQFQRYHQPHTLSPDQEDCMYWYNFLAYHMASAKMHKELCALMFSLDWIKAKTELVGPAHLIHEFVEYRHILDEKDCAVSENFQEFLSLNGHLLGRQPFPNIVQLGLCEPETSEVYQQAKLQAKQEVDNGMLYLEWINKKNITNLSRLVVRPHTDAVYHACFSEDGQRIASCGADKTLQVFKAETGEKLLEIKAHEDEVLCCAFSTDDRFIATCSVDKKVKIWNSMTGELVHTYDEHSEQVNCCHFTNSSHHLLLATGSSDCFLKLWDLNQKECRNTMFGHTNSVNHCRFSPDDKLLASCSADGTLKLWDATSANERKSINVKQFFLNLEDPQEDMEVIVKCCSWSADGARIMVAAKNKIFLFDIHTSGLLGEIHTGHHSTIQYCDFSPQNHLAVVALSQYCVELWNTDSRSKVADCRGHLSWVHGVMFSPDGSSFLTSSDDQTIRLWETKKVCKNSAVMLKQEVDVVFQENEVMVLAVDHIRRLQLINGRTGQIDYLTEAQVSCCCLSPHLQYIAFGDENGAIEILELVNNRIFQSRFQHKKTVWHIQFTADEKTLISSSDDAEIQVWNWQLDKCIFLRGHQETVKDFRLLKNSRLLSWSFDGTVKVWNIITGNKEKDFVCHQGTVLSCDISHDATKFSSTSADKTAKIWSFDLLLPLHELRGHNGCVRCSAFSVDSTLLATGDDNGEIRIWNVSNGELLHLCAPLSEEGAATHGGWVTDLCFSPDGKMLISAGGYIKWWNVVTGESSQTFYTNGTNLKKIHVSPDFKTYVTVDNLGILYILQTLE
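System: Reconstituted apoptosome of Apaf-1, cytochrome c, caspase-9, procaspase-3 | Reagent: dATP, cytochrome c, and (Z-DEVD)2-Rh110 caspase-3 substrate | Times: 30 min compound preincubation and 50 min reaction, both room temperature | Detection: Caspase-3-released Rh110 fluorescence, 540 nm emission, 480 nm excitation | Measure: Caspase-3 activity via Apaf-1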
Rh110 interf act: Rh110 signal interference in Apaf-1 activator counter-screen; 980 tested, under 10 active; AID 504616; shares compounds with Apaf-1 act; Rh110 fluorescence interference, quenched caspase reaction, Ex480/Em540; fluorescence interference (activity change), % at 20 µM, hits read low;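 active = mean activity change at or below -40% when tested at 20 µM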
Apaf-1 act conf2: Apaf-1 (human) activation, single-dose confirmed | shares compounds with Apaf-1 act | reconstituted apoptosome caspase-3 activity, DEVD-Rh110 fluorescence; active compounds read low | activity change, negative = activation, % at 20 µM | actives 5% (n = 980);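 active = mean activity change at or below -40%, meaning activation of 40% or more, at 20 µM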
Fluor interf act: counter-screen for Apaf-1 activators: fluorescence interference, dose response; shares compounds with Apaf-1 act; fluorescence interference counterscreen, Apaf-1 activator assay; EC50, µM; 55 tested, under 10 active; AID 588592; call rule not given here
Of the large screens only hits and unclear results are named; the others gave an inactive call (follow-up assays come after a bar, where shown). A selection follows.

CNS(=O)(=O)/C=C/c1ccccc1	Apaf-1 act -407 | Rh110 interf act inactive | Apaf-1 act conf2 inactive
COc1ccc2[nH]c3c(c2c1)CCN1C(=O)C(CC(=O)NCCC2=CCCCC2)C[C@H](C(=O)N2CCOCC2)[C@@]31CCC1CCCC1 (some centres undefined)	none
Cc1cc(C)cc(OCC(=O)Nc2ccc(N3CCCC3)cc2)c1	none
CCN1CCCC1CNC(=O)C1CCN(Cc2nc(-c3cccc(Br)c3)oc2C)CC1 (centres undefined)	Apaf-1 act -90
NC(N)=Nc1cc2ccccc2c2ccccc12	none
Cc1ccc(S(=O)(=O)NCc2ccccc2)cc1C(=O)N1CCN(c2ccccc2)CC1	none
CCN(CCO)c1ccc(NC(=S)Nc2cccc(S(=O)(=O)N(C)C)c2)cc1	none
CCOc1cc(/C=C2\C(=O)N(c3nc(-c4ccc(Br)cc4)cs3)N=C2c2ccccc2)ccc1O	none
CC1(C)CNc2cc(N)ccc2S1	none
COc1ccc2nc(NC(=O)c3sc4nc(C)cc(C)c4c3N)sc2c1	Apaf-1 act -41 | Rh110 interf act inactive | Apaf-1 act conf2 inactive
O=c1oc2cc(O)ccc2c2oc3cc(O)ccc3c12	Apaf-1 act -40.8 | Rh110 interf act inactive | Apaf-1 act conf2 inactive
COCCNC(=O)c1c(N)n(CCCn2ccnc2)c2nc3ccccc3nc12	none
Cc1cc2nc3ccc(N(C)C)cc3nc2cc1N	none
C=C(C)C(=O)Nc1cccc(C2=NOC3(C2)C[C@@H](C(N)=O)N(C(=O)c2cc([N+](=O)[O-])cc([N+](=O)[O-])c2C)C3)c1 (some centres undefined)	Apaf-1 act -106.8 | Rh110 interf act inactive | Apaf-1 act conf2 -128.3 | Fluor interf act inactive
Oc1c(Br)cc(Br)cc1C=Nc1cccnc1	none
O=C(NCC(F)(F)F)c1ccc(S(=O)(=O)Nc2ccccc2N2CCCC2)cc1	none
COc1ccc(C(CNC(=O)c2cc3c(s2)CCC(C)C3)N2CCCC2)cc1 (centres undefined)	none
O=C(Cc1cc(=O)[nH][nH]1)N/N=C/C(Cl)=C/c1ccccc1	none
O=C1C=C(Nc2ccc(F)cc2)c2ccccc2C1=O	none
O=C(Cc1ccccc1Cl)NC1(O)C(=O)c2ccccc2C1=O	none
CCCCCCCCCCCCCCCC[n+]1cccc(C(=O)N(CC)CC)c1	none
C=C(C)C(=O)Nc1cccc(C2=NOC3(C2)C[C@H](C(N)=O)N(C(=O)/C=C/C)C3)c1 (some centres undefined)	Apaf-1 act -280.4 | Rh110 interf act inactive | Apaf-1 act conf2 -125.9 | Fluor interf act inactive
O=c1cc(-c2ccc(F)cc2)[nH][nH]1	none
CC(=O)c1ccc(OCC(O)CN2CCN(Cc3ccc4c(c3)OCO4)CC2)cc1 (centres undefined)	none
Fc1ccc(F)c(C2=NNC(=Nc3ccccc3F)SC2)c1	Apaf-1 act -45 | Rh110 interf act inactive | Apaf-1 act conf2 inactive
Cc1cc2nn(-c3ccc(Cl)cc3)nc2cc1N	none
CC1CN(Cc2c(O)ccc3c2oc(=O)c2ccccc23)CC(C)O1 (centres undefined)	none
CC(NC(=O)c1ccco1)C(=O)OCc1cccc(C(F)(F)F)c1 (centres undefined)	Apaf-1 act -50 | Rh110 interf act inactive | Apaf-1 act conf2 inactive
CC(=O)c1ccc2c(c1)c(C#N)c1ccccc1[n+]2[O-]	none
CC(NC(=O)CC1CCCCC1)c1ccccc1 (centres undefined)	Apaf-1 act -109
S=C(Nc1ccc2nsnc2c1)N1CCCCCC1	none
COc1ccc(C(=O)N2CCCCCC2)cc1OC1CCN(C(C)C)CC1	Apaf-1 act -68.0 | Rh110 interf act inactive | Apaf-1 act conf2 inactive
C=C(C)C(=O)Nc1cccc(C2=NOC3(C2)C[C@H](C(N)=O)N(C(=O)c2ccccc2)C3)c1 (some centres undefined)	Apaf-1 act -64.2 | Rh110 interf act inactive | Apaf-1 act conf2 -58.6 | Fluor interf act inactive
C[n+]1cccc2c(Br)ccc([O-])c21	none
NC(=O)CSc1nc2scc(-c3ccc(Cl)cc3)c2c(=O)n1Cc1ccccc1	none
CCC(=O)Nc1c(S(=O)(=O)c2ccc(C)cc2)c2nc3ccccc3nc2n1C(C)c1ccccc1 (centres undefined)	none
Cc1ccc(S(=O)(=O)NC(=O)Nc2ccccc2)cc1	Apaf-1 act -529 | Rh110 interf act inactive | Apaf-1 act conf2 inactive
CC(C)(CS(=O)(=O)[O-])NC(=O)CC[N+](C)(C)CCO	Apaf-1 act -597.6 | Rh110 interf act inactive | Apaf-1 act conf2 -128.0 | Fluor interf act inactive
